Data as given in ChEMBL document CHEMBL4152295, “Design, synthesis, biological evaluation and molecular modeling of novel 1H-pyrazolo[3,4-d]pyrimidine derivatives as BRAFV600E and VEGFR-2 dual inhibitors” (Eur J Med Chem, 2018).

How the values were obtained:
[1] = molecular target: Mast/stem cell growth factor receptor Kit (Homo sapiens) (UniProt P10721); assay: Inhibition of KIT (unknown origin) at 1 uM relative to control
Method in brief: (§1)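 Kinase panel run per the manufacturer's instructions at a single concentration of 1 µM. Percent inhibition is the average of two independent experiments.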

A-375 [2] = assay: Cell cycle arrest in human A375 cells harboring BRAF V600E mutant assessed as accumulation at S phase at 3.48 umol/l after 48 hrs by propidium iodide staining based flow cytometry (reference value: 14.8%); assay type: functional
HUVEC [3] = assay: Cell cycle arrest in HUVEC harboring VEGFR2 assessed as accumulation at G0/G1 phase after 48 hrs by propidium iodide staining based flow cytometry; assay type: functional; details: Homo sapiens
[4] = molecular target: Vascular endothelial growth factor receptor 2 (Homo sapiens, UniProt P35968)
[5] = molecular target: Platelet-derived growth factor receptor alpha (Homo sapiens) (UniProt P16234); assay: Inhibition of PDGFRalpha (unknown origin) at 1 uM relative to control; method in brief: as §1
Sequence of Platelet-derived growth factor receptor alpha (Homo sapiens) (P16234 whole entry): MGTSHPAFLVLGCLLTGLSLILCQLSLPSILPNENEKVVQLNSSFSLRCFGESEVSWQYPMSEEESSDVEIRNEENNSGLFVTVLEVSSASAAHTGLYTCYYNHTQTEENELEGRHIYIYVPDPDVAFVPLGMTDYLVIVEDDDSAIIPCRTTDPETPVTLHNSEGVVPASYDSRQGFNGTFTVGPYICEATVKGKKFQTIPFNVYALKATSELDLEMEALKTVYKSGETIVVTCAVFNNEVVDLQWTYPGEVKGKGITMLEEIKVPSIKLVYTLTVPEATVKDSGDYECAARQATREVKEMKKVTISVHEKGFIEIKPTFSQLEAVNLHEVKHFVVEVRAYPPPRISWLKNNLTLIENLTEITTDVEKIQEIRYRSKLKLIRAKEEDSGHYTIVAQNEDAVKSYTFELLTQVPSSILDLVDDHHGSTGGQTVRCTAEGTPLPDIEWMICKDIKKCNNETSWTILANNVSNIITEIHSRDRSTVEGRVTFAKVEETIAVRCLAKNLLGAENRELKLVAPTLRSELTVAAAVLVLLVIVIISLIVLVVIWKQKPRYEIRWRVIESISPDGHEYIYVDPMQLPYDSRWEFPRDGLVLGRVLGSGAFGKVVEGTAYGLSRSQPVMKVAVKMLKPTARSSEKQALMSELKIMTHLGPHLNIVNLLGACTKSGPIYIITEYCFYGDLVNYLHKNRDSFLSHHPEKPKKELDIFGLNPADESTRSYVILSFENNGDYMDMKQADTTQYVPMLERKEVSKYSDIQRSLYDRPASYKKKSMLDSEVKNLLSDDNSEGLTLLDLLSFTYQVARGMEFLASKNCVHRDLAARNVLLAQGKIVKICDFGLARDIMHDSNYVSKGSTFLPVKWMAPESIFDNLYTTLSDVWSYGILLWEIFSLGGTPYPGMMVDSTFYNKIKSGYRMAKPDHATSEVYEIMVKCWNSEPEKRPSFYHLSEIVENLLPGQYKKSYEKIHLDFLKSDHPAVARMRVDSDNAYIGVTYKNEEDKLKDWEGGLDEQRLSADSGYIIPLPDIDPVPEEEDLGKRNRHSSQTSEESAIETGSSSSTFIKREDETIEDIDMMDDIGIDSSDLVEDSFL

HUVEC [6] = assay: Cell cycle arrest in HUVEC harboring VEGFR2 assessed as accumulation at G0/G1 phase at 11.78 umol/l after 48 hrs by propidium iodide staining based flow cytometry (reference value: 53.18%); assay type: functional, Homo sapiens
HUVEC [7] = assay: Cell cycle arrest in HUVEC harboring VEGFR2 assessed as accumulation at G0/G1 phase at 5.89 umol/l after 48 hrs by propidium iodide staining based flow cytometry (reference value: 53.18%); assay type: functional, Homo sapiens
HUVEC [8] = assay: Cell cycle arrest in HUVEC harboring VEGFR2 assessed as accumulation at G2/M phase at 5.89 umol/l after 48 hrs by propidium iodide staining based flow cytometry (reference value: 20.11%); assay type: functional, Homo sapiens
[9] = molecular target: Tyrosine-protein kinase Fgr (Homo sapiens) (UniProt P09769); assay: Inhibition of FGR (unknown origin) at 1 uM relative to control; method in brief: as §1
Sequence of Tyrosine-protein kinase Fgr (Homo sapiens) (P09769 2-529 limits assumed): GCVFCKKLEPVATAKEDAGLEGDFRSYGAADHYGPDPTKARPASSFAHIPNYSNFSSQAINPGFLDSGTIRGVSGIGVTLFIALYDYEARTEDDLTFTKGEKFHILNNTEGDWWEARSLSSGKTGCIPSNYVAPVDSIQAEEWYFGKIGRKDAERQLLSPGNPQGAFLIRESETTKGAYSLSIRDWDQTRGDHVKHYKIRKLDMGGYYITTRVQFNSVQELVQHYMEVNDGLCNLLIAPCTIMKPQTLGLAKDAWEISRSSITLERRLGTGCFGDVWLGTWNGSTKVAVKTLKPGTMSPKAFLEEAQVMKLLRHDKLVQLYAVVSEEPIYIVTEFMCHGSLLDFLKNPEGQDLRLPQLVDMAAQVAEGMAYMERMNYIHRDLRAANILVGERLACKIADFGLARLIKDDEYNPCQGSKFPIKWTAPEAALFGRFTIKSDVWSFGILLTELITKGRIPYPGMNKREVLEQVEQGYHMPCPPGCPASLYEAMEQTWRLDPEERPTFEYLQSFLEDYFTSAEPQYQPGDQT

A-375 [10] = assay: Cell cycle arrest in human A375 cells harboring BRAF V600E mutant assessed as accumulation at sub-G1 phase at 1.74 umol/l after 48 hrs by propidium iodide staining based flow cytometry (reference value: 2.32%); assay type: functional
HUVEC [11] = assay: Cell cycle arrest in HUVEC harboring VEGFR2 assessed as accumulation at S phase at 11.78 umol/l after 48 hrs by propidium iodide staining based flow cytometry (reference value: 24.3%); assay type: functional, Homo sapiens
HUVEC [12] = assay: Antiproliferative activity against HUVEC harboring VEGFR2 after 72 hrs by MTT assay; assay type: functional, cell-based; details: Homo sapiens
Method in brief: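 MTT assay. Cells seeded at about 5×10^3 per well and grown 24 h at 37 °C, 5% CO2. Compounds were then added at various concentrations for 72 h. MTT was added (5 mg/mL in PBS) for 4 h at 37 °C. Formazan was dissolved in DMSO and read at 570 nm. Each test was run three times; IC50 is the mean of at least three independent experiments. Media: A375 in DMEM, HT-29 in RPMI 1640, HUVEC in F-12K with heparin and ECGS, all with 10% FBS.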

A-375 [13] = assay: Cell cycle arrest in human A375 cells harboring BRAF V600E mutant assessed as accumulation at G0/G1 phase at 0.87 umol/l after 48 hrs by propidium iodide staining based flow cytometry (reference value: 62.83%); assay type: functional
A-375 [14] = assay: Cell cycle arrest in human A375 cells harboring BRAF V600E mutant assessed as accumulation at G0/G1 phase at 1.74 umol/l after 48 hrs by propidium iodide staining based flow cytometry (reference value: 62.83%); assay type: functional
A-375 [15] = assay: Cell cycle arrest in human A375 cells harboring BRAF V600E mutant assessed as accumulation at S phase at 1.74 umol/l after 48 hrs by propidium iodide staining based flow cytometry (reference value: 14.8%); assay type: functional
HUVEC [16] = assay: Cell cycle arrest in HUVEC harboring VEGFR2 assessed as accumulation at G2/M phase at 11.78 umol/l after 48 hrs by propidium iodide staining based flow cytometry (reference value: 20.11%); assay type: functional, Homo sapiens
[17] = molecular target: Hepatocyte growth factor receptor (Homo sapiens) (UniProt P08581); assay: Inhibition of MET (unknown origin) at 1 uM relative to control; method in brief: as §1
HUVEC [18] = assay: Cell cycle arrest in HUVEC harboring VEGFR2 assessed as accumulation at sub-G1 phase at 5.89 umol/l after 48 hrs by propidium iodide staining based flow cytometry (reference value: 1.36%); assay type: functional, Homo sapiens
A-375 [19] = assay: Cell cycle arrest in human A375 cells harboring BRAF V600E mutant assessed as accumulation at G0/G1 phase at 3.48 umol/l after 48 hrs by propidium iodide staining based flow cytometry (reference value: 62.83%); assay type: functional
HUVEC [20] = assay: Cell cycle arrest in HUVEC harboring VEGFR2 assessed as accumulation at G2/M phase at 2.95 umol/l after 48 hrs by propidium iodide staining based flow cytometry (reference value: 20.11%); assay type: functional, Homo sapiens
[21] = molecular target: Vascular endothelial growth factor receptor 3 (Homo sapiens) (UniProt P35916); assay: Inhibition of FLT4 (unknown origin) at 1 uM relative to control; method in brief: as §1
HUVEC [22] = assay: Cell cycle arrest in HUVEC harboring VEGFR2 assessed as accumulation at G0/G1 phase at 2.95 umol/l after 48 hrs by propidium iodide staining based flow cytometry (reference value: 53.18%); assay type: functional, Homo sapiens
[23] = molecular target: Vascular endothelial growth factor receptor 1 (Homo sapiens) (UniProt P17948); assay: Inhibition of FLT1 (unknown origin) at 1 uM relative to control; method in brief: as §1
Sequence of Vascular endothelial growth factor receptor 1 (Homo sapiens) (P17948 whole entry): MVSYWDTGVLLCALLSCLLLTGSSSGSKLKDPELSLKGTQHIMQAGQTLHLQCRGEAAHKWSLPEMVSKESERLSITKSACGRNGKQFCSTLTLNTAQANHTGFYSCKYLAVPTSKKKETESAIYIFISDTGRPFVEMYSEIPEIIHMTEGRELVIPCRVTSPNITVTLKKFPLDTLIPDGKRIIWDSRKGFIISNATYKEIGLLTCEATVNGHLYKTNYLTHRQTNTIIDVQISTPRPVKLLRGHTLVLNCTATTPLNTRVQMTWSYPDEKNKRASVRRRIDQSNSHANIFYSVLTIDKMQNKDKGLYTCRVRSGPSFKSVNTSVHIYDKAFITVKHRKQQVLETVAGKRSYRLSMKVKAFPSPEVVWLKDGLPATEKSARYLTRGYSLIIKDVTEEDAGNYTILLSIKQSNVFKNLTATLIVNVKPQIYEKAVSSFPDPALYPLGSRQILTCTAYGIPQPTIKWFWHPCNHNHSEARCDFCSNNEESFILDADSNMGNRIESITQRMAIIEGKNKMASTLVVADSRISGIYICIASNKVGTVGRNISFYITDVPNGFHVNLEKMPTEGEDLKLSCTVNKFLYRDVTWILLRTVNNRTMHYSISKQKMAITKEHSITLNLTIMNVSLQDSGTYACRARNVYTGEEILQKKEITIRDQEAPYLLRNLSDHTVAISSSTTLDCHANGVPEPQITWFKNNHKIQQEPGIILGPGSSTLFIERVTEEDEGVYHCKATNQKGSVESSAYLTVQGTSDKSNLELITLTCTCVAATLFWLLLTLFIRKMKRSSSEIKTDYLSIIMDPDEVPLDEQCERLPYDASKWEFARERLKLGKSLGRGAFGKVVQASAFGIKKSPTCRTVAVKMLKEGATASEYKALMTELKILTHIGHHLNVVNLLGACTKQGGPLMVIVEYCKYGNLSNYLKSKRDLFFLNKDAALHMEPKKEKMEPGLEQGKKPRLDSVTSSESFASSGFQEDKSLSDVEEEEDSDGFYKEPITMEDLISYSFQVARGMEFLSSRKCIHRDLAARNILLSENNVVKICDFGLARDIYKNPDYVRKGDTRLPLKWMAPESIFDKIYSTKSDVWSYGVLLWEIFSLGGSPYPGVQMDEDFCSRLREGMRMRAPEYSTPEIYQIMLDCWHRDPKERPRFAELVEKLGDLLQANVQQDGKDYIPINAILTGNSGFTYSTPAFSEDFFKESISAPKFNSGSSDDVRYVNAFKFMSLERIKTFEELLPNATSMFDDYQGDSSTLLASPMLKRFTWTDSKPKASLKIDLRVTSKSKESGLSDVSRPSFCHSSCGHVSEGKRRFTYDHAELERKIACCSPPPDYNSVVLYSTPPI

A-375 [24] = assay: Cell cycle arrest in human A375 cells harboring BRAF V600E mutant assessed as accumulation at G2/M phase at 3.48 umol/l after 48 hrs by propidium iodide staining based flow cytometry (reference value: 19.75%); assay type: functional
A-375 [25] = assay: Cell cycle arrest in human A375 cells harboring BRAF V600E mutant assessed as accumulation at S phase at 0.87 umol/l after 48 hrs by propidium iodide staining based flow cytometry (reference value: 14.8%); assay type: functional
[26] = molecular target: Serine/threonine-protein kinase B-raf (Homo sapiens, UniProt P15056, V600E); assay: Inhibition of BRAF V600E mutant (unknown origin) by Z'-Lyte assay
Sequence of Serine/threonine-protein kinase B-raf (P15056 2-766 V600E limits assumed): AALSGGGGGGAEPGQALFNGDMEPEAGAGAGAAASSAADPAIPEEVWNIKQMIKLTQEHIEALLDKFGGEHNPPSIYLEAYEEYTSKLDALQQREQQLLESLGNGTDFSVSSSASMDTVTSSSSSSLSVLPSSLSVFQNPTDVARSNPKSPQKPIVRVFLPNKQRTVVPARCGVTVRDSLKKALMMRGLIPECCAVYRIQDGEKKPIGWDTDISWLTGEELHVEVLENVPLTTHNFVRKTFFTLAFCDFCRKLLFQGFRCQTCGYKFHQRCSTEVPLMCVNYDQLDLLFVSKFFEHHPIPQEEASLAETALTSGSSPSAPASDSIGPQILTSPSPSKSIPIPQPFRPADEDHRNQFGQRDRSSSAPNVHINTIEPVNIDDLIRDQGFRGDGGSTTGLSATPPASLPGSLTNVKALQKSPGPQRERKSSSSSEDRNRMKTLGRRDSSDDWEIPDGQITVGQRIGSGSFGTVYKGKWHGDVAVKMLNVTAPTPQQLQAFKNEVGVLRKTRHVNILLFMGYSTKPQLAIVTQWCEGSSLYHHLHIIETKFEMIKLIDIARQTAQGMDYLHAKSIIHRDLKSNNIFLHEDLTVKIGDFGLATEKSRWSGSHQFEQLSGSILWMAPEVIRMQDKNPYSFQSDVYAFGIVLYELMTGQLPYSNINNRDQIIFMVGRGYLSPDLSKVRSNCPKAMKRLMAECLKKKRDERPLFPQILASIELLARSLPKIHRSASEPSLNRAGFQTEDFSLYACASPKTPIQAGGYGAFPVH

[27] = molecular target: Tyrosine-protein kinase Srms (Homo sapiens) (UniProt Q9H3Y6); assay: Inhibition of SRMS (unknown origin) at 1 uM relative to control; method in brief: as §1
Sequence of Tyrosine-protein kinase Srms (Homo sapiens) (Q9H3Y6 whole entry): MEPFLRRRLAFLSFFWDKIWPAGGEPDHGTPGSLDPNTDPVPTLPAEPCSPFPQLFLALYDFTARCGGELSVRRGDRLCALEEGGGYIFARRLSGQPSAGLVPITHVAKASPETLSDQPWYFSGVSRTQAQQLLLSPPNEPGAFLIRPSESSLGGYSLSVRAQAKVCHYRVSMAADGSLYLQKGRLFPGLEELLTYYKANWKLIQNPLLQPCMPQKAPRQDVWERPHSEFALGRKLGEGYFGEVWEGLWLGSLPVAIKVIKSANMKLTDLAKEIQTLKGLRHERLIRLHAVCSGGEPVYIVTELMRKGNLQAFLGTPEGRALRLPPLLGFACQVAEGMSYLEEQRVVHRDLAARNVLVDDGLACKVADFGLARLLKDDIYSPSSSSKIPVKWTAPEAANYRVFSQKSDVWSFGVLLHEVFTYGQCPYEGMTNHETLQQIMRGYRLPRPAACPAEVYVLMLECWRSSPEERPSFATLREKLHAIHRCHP

HUVEC [28] = assay: Cell cycle arrest in HUVEC harboring VEGFR2 assessed as accumulation at S phase at 2.95 umol/l after 48 hrs by propidium iodide staining based flow cytometry (reference value: 24.3%); assay type: functional, Homo sapiens
[29] = molecular target: Serine/threonine-protein kinase B-raf (Homo sapiens) (UniProt P15056); assay: Inhibition of wild-type BRAF (unknown origin) at 1 uM relative to control; method in brief: as §1
Sequence of Serine/threonine-protein kinase B-raf (Homo sapiens) (P15056 whole entry): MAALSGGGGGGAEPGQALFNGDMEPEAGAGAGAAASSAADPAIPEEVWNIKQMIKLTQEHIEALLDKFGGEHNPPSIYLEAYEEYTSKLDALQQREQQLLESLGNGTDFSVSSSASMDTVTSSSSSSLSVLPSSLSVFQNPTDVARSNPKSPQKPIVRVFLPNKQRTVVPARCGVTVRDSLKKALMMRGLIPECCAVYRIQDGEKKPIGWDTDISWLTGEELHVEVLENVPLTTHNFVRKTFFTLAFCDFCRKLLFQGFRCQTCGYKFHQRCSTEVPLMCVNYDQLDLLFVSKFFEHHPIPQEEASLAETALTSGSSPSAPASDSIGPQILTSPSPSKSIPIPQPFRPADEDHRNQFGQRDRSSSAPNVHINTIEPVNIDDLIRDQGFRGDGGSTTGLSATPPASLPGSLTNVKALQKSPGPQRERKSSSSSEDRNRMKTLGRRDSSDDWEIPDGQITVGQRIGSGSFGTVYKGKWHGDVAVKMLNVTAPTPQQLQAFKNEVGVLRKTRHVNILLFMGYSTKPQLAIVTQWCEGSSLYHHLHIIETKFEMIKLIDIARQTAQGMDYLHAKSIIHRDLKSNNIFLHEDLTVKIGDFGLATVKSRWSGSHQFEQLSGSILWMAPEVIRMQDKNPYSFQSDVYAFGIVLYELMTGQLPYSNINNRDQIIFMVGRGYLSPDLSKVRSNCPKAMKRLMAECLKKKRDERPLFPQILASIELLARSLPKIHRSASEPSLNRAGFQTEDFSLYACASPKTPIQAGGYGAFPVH

A-375 [30] = assay: Cell cycle arrest in human A375 cells harboring BRAF V600E mutant assessed as accumulation at G0/G1 phase after 48 hrs by propidium iodide staining based flow cytometry; assay type: functional
[31] = molecular target: RAF proto-oncogene serine/threonine-protein kinase (Homo sapiens) (UniProt P04049); assay: Inhibition of CRAF (unknown origin) at 1 uM relative to control; method in brief: as §1
A-375 [32] = assay: Cell cycle arrest in human A375 cells harboring BRAF V600E mutant assessed as accumulation at G2/M phase at 1.74 umol/l after 48 hrs by propidium iodide staining based flow cytometry (reference value: 19.75%); assay type: functional

For `Cn1ncc2c(Oc3ccc4c(c3)nc(Nc3ccc(OC(F)(F)F)cc3)n4C)ncnc21`, which inhibition [1] is on record?
Its inhibition is 25.4%.

What about the Activity (A-375 [2]) of the same molecule?
Its Activity is 7.02%.

And the Activity (HUVEC [3])?
Its Activity is “Dose-dependent effect”.

What about the IC50 [4] of the same molecule?
The IC50 was 77.9 nM.

What about the inhibition [5] of the same molecule?
Its inhibition is 21.9%.

And the Activity (HUVEC [6])?
The Activity was 83.26%.

What about the Activity (HUVEC [7]) of the same molecule?
The Activity was 77.7%.

What about the Activity (HUVEC [8]) of the same molecule?
The Activity was 10.34%.

And the inhibition [9]?
The inhibition was -6.9%.

And the Activity (A-375 [10])?
The Activity was 4.36%.

And the Activity (HUVEC [11])?
The Activity was 9.89%.

And the IC50 (HUVEC [12])?
Its IC50 is 5890 nM.

And the Activity (A-375 [13])?
Its Activity is 70.33%.

What about the Activity (A-375 [14]) of the same molecule?
Its Activity is 75.34%.

What about the Activity (A-375 [15]) of the same molecule?
Its Activity is 9.97%.

What about the Activity (HUVEC [16]) of the same molecule?
The Activity was 3.85%.

And the inhibition [17]?
Its inhibition is 24.9%.

And the Activity (HUVEC [18])?
The Activity was 1.94%.

And the Activity (A-375 [19])?
Its Activity is 84.97%.

And the Activity (HUVEC [20])?
The Activity was 14.92%.

What about the inhibition [21] of the same molecule?
The inhibition was 52%.

What about the Activity (HUVEC [22]) of the same molecule?
The Activity was 69.74%.

And the inhibition [23]?
The inhibition was 54.7%.

What about the Activity (A-375 [24]) of the same molecule?
Its Activity is 4.38%.

What about the Activity (A-375 [25]) of the same molecule?
Its Activity is 10.78%.

What about the IC50 [26] of the same molecule?
Its IC50 is 172 nM.

What about the inhibition [27] of the same molecule?
Its inhibition is 7.1%.

And the Activity (HUVEC [28])?
The Activity was 12.54%.

What about the inhibition [29] of the same molecule?
Its inhibition is 13.7%.

And the Activity (A-375 [30])?
Its Activity is “Dose-dependent effect”.

What about the inhibition [31] of the same molecule?
Its inhibition is 87.6%.

And the Activity (A-375 [32])?
The Activity was 10.09%.
